Sampled rows, rich in hits. Any-hit rate of the full collection: about 3.4%.
KCC2 mod: KCC2 cotransporter modulators, thallium flux, primary screen, cell-based, HEK293 KCC2, FluoZin-2 fluorescence, MLSMR; 190,000 tested, 2.2% active; AID 1456, 2008; KCC2 cells, thallium flux FluoZin-2 fluorescence; Solute carrier family 12 member 5 (Homo sapiens), Q9H2X9; B-score of Tl+ flux slope (higher = more flux/activation; lower = inhibition) at 10 µM;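 active means thallium flux slope and its plate-corrected score both differing from the plate sample mean at a set confidence after two filtering rounds, in either direction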;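 further: slope of fluorescence scaled to starting intensity during 10 to 20 s after thallium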
PKD1 inh: inhibitors of human PKD1 kinase, biochemical, fluorescence polarization; Serine/threonine-protein kinase D1 (Homo sapiens), Q15139; PKD1 kinase fluorescence polarization assay; inhibition, % (concentration not given with the values); 200,000 tested, 0.056% active; AID 797, 2007; in the data active means inhibition above about 50%
Target sequence (Q15139 whole entry, looked up): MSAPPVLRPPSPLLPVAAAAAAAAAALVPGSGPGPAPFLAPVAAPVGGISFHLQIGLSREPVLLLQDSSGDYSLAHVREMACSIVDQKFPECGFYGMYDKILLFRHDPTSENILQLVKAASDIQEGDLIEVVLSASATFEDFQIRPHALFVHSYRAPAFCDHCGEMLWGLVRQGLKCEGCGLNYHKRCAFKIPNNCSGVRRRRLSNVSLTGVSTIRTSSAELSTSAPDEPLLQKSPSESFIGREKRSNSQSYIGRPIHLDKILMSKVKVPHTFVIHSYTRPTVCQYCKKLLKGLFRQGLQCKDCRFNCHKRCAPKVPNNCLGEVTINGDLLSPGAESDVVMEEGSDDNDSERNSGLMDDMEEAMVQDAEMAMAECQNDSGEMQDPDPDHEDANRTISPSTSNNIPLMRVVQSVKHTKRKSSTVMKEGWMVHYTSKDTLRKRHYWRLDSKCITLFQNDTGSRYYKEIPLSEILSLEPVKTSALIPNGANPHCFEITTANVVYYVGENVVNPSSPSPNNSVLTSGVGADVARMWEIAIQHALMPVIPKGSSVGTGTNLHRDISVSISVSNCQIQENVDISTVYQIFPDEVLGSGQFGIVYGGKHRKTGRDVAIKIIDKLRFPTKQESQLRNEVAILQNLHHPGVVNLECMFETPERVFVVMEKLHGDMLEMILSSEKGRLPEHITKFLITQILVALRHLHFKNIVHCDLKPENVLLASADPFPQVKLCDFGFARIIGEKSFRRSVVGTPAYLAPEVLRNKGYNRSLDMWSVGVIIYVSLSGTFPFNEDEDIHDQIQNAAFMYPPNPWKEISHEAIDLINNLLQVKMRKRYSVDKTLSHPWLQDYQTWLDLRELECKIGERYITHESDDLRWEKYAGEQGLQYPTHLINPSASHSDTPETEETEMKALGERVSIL
ROMK primary: ROMK potassium channel modulators, primary screen, cell-based, thallium flux, MLSMR library; ATP-sensitive inward rectifier potassium channel 1 (Homo sapiens), P48048; Tet-inducible ROMK, thallium flux fluorescence; actives lie on both sides; B-score at 10 µM; 130,000 tested, 2% active;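 active means signal ratio slope over the read window, or its plate-corrected B-score, at least 3 SD from the plate mean, either direction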;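 further: B-score of the F/F0 ratio slope over 7 to 12 s after thallium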
Redox H2O2 prof: compounds producing H2O2 with reducing agent – biochemical, NIH compound library profiling, artefact control for MLSCN library redox annotation, primary screen; DTT-dependent redox cycling H2O2, phenol red/HRP absorbance; 100% = 100 µM peroxide control, 0% = buffer; activation, % at 10 µM; 200,000 tested, 0.03% active;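 active means activation of at least 50% relative to the plate's high and low controls in the primary single-dose screen; inactive means activation below 50%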;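 further: compound incubated with DTT at 0.8 mM final as the reducing agent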
MDM2 E3 inh: MDM2-luciferase reporter signal enhancers, primary screen, MDM2 E3 ligase inhibitor project, cell-based, luminescence, 1536-well. E3 ubiquitin-protein ligase Mdm2 (Homo sapiens), Q00987. cell-based MDM2 ubiquitination luciferase reporter, 2 h; 0 = plate control, 100 = twice control, blank-subtracted. signal enhancement, % at 5 µM. 210,000 tested, 0.11% active. AID 1230, 2008;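 active means signal enhancement of 30% or more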;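 further: luminescence tracks abundance of the self-degrading MDM2-luciferase fusion protein; higher signal means inhibition of MDM2 E3 ligase activity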
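Assay system: mammalian cells stably expressing self-ubiquitinating, self-degrading MDM2 E3–luciferase fusion. Quantity: 2000 cells in each well. Medium: DMEM culture medium. Compound dosing: single-point 5 µM. Timing: cell settling 4 h, compound treatment 2 h, both 37 °C. Technique: luciferase luminescence. Read-out basis: percent signal gain over controls, blank-subtracted. Benchmarks: plate controls and plate blanks.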
p97 ATPase inh: inhibitors of human p97 ATPase, primary screen, biochemical; Transitional endoplasmic reticulum ATPase (Homo sapiens), P55072; recombinant p97 ATPase, Kinase-Glo ATP luminescence, 3 h; 220,000 tested, 0.42% active; inhibition, % at 8 µM; AID 1481, 2009; in the data active means inhibition above about 15%;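 further: 0% = DMSO vehicle and 100% = wells lacking enzyme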
KCC2 sec1: KCC2 modulators in sodium-free buffer, confirmation, cell-based, HEK293 KCC2, thallium flux, secondary assay; shares compounds with KCC2 mod; FluoZin2 fluorescence; hits give high values; normalised thallium flux (F/F0 slope) at 10 µM; 3,700 tested, 15% active; AID 1713, 2009;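 active means thallium flux slope above the same plate's solvent-only control mean plus 3 SD; inconclusive means the two replicate wells disagree; inactive means no significant difference from solvent-only control wells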
KCC2 bumet counter: thallium flux persisting under bumetanide in KCC2 cells, confirmation, counter-screen for KCC2 modulator project, cell-based, HEK293 KCC2, FluoZin2, secondary assay 3; shares compounds with KCC2 mod; HEK293-KCC2 + bumetanide/ouabain; hits give high values; normalized thallium flux at 10 µM; 3,700 tested, 49% active; AID 1714, 2009;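 active means thallium entry rate above the same plate's blocked-transporter control wells by more than 3 SD; inconclusive means the two repeat wells disagree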;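 further: raw slope of fluorescence over initial fluorescence between 10 and 20 s after thallium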
KCC2 sec2: KCC2 modulators without ouabain present, confirmation, cell-based, HEK293 KCC2, thallium flux, FluoZin2, secondary assay 2; 3,700 tested, 23% active; normalized thallium flux at 10 µM; thallium flux FluoZin2 fluorescence; actives lie on both sides; F/F0 rise rate, 10–20 s post-thallium; shares compounds with KCC2 mod;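 active means thallium flux slope more than 3 SD above or below the plate's solvent-only control mean, mostly below; inconclusive means the two repeat wells disagreed; inactive means no significant shift from solvent-only controls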;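 further: raw slope with 0.1% DMSO as baseline and bumetanide as block control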
HEK counter1: thallium flux modulation in parental HEK cells, confirmation, counter-screen for KCC2 modulator project, cell-based, counterscreen 1. shares compounds with KCC2 mod. HEK293 parental cells, thallium flux FluoZin2, ouabain; baseline-ratio fluorescence slope, 10–20 s after thallium. thallium flux rate (normalised fluorescence) at 10 µM. 3,700 tested, 46% active. AID 1716, 2009;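 active means thallium flux rate significantly above the same plate's solvent-only control wells, beyond their mean plus 3 SD; inconclusive means the two replicate wells gave conflicting results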
KCC2 ouabain: KCC2 inhibitors and activators, ouabain retest, confirmation, HEK-KCC2 cells. shares compounds with KCC2 mod. HEK293-KCC2, thallium flux FluoZin2 fluorescence; bidirectional: low = inhibitor, high = activator. raw Tl+ flux slope (below DMSO = inhibition, above = activation) at 10 µM. 3,700 tested, 48% active. AID 1717, 2009;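 active means thallium flux slope beyond 3 SD from same-plate DMSO control mean in most replicates, usually higher, sometimes lower; inconclusive means repeat tests gave conflicting results; inactive means no significant difference from controls in most replicates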;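 further: slope of initial-normalized fluorescence between seconds 10 and 20 after thallium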
HEK counter2: native HEK Tl+ uptake effects, second counter-screen – HEK cells, counterscreen 2, counter-screen for KCC2 modulator project, confirmation. shares compounds with KCC2 mod. HEK293 parental, thallium flux FluoZin-2 fluorescence slope. thallium flux slope at 10 µM. 3,700 tested, 33% active. AID 1718, 2009;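 active means thallium flux slope above the same plate's solvent-control mean plus 3 SD in both duplicate wells; inconclusive means duplicate wells that disagreed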;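 further: run without ouabain in cells lacking the KCC2 cotransporter; slope of fluorescence scaled to its starting value between 10 and 20 s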
The depositor's hits bear a star; ? = inconclusive; . = no result given.

SMILES | KCC2 mod | PKD1 inh | ROMK primary | Redox H2O2 prof | MDM2 E3 inh | p97 ATPase inh | KCC2 sec1 | KCC2 bumet counter | KCC2 sec2 | HEK counter1 | KCC2 ouabain | HEK counter2
O=c1[nH]c(O)c(N=Nc2cc([N+](=O)[O-])ccc2O)c(=O)[nH]1 | . | -4 | . | 1 | -6 | -17 | 0.0072 | ? | 0.032 | 0.008 | 0.019 | 0.012
COC(=O)c1cn(C(=O)c2cccc3ccccc23)c2ccccc12 | 0.026 | . | -0.13 | . | -4 | 4 | . | . | . | . | . | .
CC(C)c1oc(=O)cc2c1[C@@H](O)[C@H]1OC(=O)[C@@]3(C)C[C@@H](O)[C@@H](O)[C@@]2(C)C13 (some centres not stated) | 5.5* | -17 | 0.31 | 1 | . | 8 | 0.0096 | 0.0068 | 0.029 | ? | 0.021 | 0.01
CC(C)C[C@H](NC(=O)[C@@H]1CCCN1C(=O)[C@@H](N)Cc1ccc(O)cc1)C(=O)NCC(N)=O | -3.1* | -2 | -0.36 | 1 | . | 7 | ? | 0.0057* | 0.031 | ? | 0.021 | 0.011
CCC(C)n1c(O)c(C=Nc2cccc(C(F)(F)F)c2)c(=O)[nH]c1=S (configuration not stated) | 0.77 | 6 | 0.0051 | -1 | -9 | -5 | 0.0062 | 0.018* | 0.03 | 0.019* | 0.025* | 0.015*
CN1CCN(c2c(N)c(=O)oc3ccccc23)CC1 | -0.33 | 4 | -0.87 | 0 | -7 | -5 | . | . | . | . | . | .
NC(=O)c1ccc(N=Nc2c(O)[nH]c(=O)[nH]c2=O)cc1 | 0.44 | -5 | . | 0 | -13 | 5 | . | . | . | . | . | .
Cc1cc(OCCN2CC2)c2ccccc2n1 | -0.064 | . | -1.8 | . | -7 | 0 | . | . | . | . | . | .
CCCC(=O)OCC[N+](C)(C)C | 4.9* | -12 | . | 1 | . | 4 | ? | 0.008 | 0.029 | 0.0072 | 0.022 | 0.0098
O=c1[nH]c(=O)n(Cc2ccc(F)cc2)c(O)c1C=NCc1cccnc1 | 4.4* | 0 | . | 1 | -15 | 3 | 0.0095 | 0.0056 | 0.033 | 0.0044 | 0.019 | 0.011
CC(C)CC(NC(=O)C1CCCCC1)C(=O)N1CCC2(CC1)OCCO2 (configuration not stated) | . | -2 | -0.14 | 0 | -9 | 7 | . | . | . | . | . | .

Assay outcomes as filed in PubChem.
